≈ marks a conversion by molar mass, not a printed value.
Experiments:
[1] = biological target: T1, Sphingosine 1-phosphate receptor 1 (Homo sapiens, UniProt P21453); assay: Agonist activity at human S1P1 receptor expressed in human U2OS cells co-expressing eGFP assessed as receptor internalization after 1 hr; format: functional, cell-based
Summary of the method: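 U2OS cells expressing an hS1P1-GFP fusion protein; the read-out was receptor internalization. EC50 is the molar concentration giving a half-maximal response.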

[2] = biological target: T1, Sphingosine 1-phosphate receptor 1; assay: Agonist activity at human S1P1 receptor expressed in human U2OS cells co-expressing eGFP assessed as receptor internalization after 1 hr relative to 1-(4-(6-benzylbenzofuran-2-yl)-3-fluorobenzyl)azetidine-3-carboxylic acid; format: functional, cell-based
[3] = biological target: T2, Sphingosine 1-phosphate receptor 3 (Homo sapiens, UniProt Q99500); assay: Agonist activity at human S1P3 receptor expressed in CHO cells coexpressing Gq/i5 G-protein assessed as Ca2+ mobilization after 60 to 90 mins by FLIPR assay; format: functional, cell-based
Summary of the method: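 Ca2+ mobilization in CHO-K1 cells transfected with hS1P3/Gq/i5. EC50 is the molar concentration giving a half-maximal response.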

[4] = biological target: T2, Sphingosine 1-phosphate receptor 3; assay: Agonist activity at human S1P3 receptor expressed in CHO cells coexpressing Gq/i5 G-protein assessed as Ca2+ mobilization at 25 uM after 60 to 90 mins by FLIPR assay; format: functional, cell-based
[5] = Solubility of the compound in simulated intestinal fluid at pH 6.8 after 2 to 3 days by HPLC analysis; format: physicochemical
[6] = Apparent permeability of the compound across pig LLC-PK1 cells; format: ADME, cell-based, Sus scrofa
Summary of the method: (§1)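 Parental porcine proximal tubule LLC-PK1 cell line. Apparent permeability was measured, and the efflux ratio was derived from it.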

[7] = Efflux ratio of permeability in pig LLC-PK1 cells; format: ADME, cell-based, Sus scrofa; summary of the method: as §1
[8] = Plasma protein binding in rat; format: ADME, cell-free; conditions: read-out: PPB (converted)
[9] = Intrinsic clearance in rat liver microsomes at 1 uM after 30 mins; format: ADME, Microsome; conditions: read-out: CLH
Rattus norvegicus = assay: Lymphopenic activity in Lewis rat assessed as reduction in peripheral blood lymphocyte counts at 1 mg/kg, po measured 24 hrs post dosing relative to control; format: functional; design: scale not given: the % may be the effect or the level left
Summary of the method: (§2)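 Female Lewis rats (N = 5/group) received a single oral dose of 1 mg/kg in 20% captisol, 1% HPMC, 1% pluronic F68, pH 2.1 with MSA. Peripheral lymphocyte count is given as percent-of-control reduction versus vehicle at 24 h. Total plasma drug concentration was measured at 24 h. Statistics used ANOVA/Dunnett versus vehicle.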

[10] = Plasma concentration in Lewis rat at 1 mg/kg, po measured 24 hrs post dosing; format: ADME, organism-based; design: dose 1 mg/kg, route oral; conditions: Lewis, plasma; summary of the method: as §2
[11] = biological target: T2, Sphingosine 1-phosphate receptor 3; assay: Agonist activity at human S1P3 receptor expressed in CHO cells coexpressing Gq/i5 G-protein assessed as Ca2+ mobilization after 60 to 90 mins by FLIPR assay relative to 0.2 uM S1P

T2 sequence (Q99500 whole entry): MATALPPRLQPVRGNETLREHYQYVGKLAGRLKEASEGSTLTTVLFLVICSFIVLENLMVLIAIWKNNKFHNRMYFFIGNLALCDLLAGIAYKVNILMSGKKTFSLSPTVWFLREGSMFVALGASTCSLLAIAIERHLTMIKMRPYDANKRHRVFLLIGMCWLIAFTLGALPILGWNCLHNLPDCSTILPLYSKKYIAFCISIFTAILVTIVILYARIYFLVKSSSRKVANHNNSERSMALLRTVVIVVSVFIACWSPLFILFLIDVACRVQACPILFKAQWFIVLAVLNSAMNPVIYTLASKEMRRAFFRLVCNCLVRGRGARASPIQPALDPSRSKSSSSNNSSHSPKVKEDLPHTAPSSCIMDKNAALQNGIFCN
T1 sequence (P21453 whole entry, the tested form may be a part): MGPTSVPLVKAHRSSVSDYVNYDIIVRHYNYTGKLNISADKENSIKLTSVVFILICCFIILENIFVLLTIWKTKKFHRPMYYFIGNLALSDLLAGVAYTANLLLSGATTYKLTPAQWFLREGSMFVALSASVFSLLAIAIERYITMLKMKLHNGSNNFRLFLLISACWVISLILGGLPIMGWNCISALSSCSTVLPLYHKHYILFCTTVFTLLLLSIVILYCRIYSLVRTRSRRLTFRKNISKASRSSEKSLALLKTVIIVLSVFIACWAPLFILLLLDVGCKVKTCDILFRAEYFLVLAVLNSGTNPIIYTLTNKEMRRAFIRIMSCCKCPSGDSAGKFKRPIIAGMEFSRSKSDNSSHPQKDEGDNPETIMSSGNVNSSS

SMILES	EC50 [1] [µM]	Efficacy [2] [%]	EC50 [3] [µM]	Activity [4] [%]	solubility [5] [µg/mL]	Papp [6] [nm/s]	efflux ratio [7]	fraction unbound [8]	microsomal CLint at 1 µM [9] [µL/min/mg]	Activity (Rattus norvegicus) [%]	concentration at 24 h [10] [µg/mL]	Efficacy [11] [%]
Cn1cc(C(=O)Nc2ccc(-c3ccccc3)c(C(F)(F)F)c2)c(=O)c2ccc(NCCC(=O)O)cc21	0.15	81	> 25	< 10								
Cn1cc(C(=O)Nc2ccc(-c3ccccc3)c(C(F)(F)F)c2)c(=O)c2ccc(CO)cc21	0.018	125	> 25	< 10	27 (≈ 59.7 µM)	28	1	0.076	< 14	-44	0.065	
Cn1cc(C(=O)Nc2ccc(-c3ccccc3)c(C(F)(F)F)c2)c(=O)c2ccc(CC(=O)O)cc21	0.18	138	1.6									28
Cn1cc(C(=O)Nc2ccc(-c3ccccc3)c(C(F)(F)F)c2)c(=O)c2ccc(CN3CC(C(=O)O)C3)cc21	0.025	108	> 25	< 10								
Cn1cc(C(=O)Nc2ccc(-c3ccccc3)c(C(F)(F)F)c2)c(=O)c2cccc(CN)c21	0.081	118	5.6									48
Cn1cc(C(=O)Nc2ccc(-c3ccccc3)c(C(F)(F)F)c2)c(=O)c2cnccc21			> 25	< 10	5 (≈ 11.8 µM)			0.083	< 14	-64		
Cn1cc(C(=O)Nc2ccc(-c3ccccc3)c(C(F)(F)F)c2)c(=O)c2ccc(CCO)cc21	0.008	118	> 25	< 10	6 (≈ 12.9 µM)	22	1	0.073	< 14	-48	0.027	
Cn1cc(C(=O)Nc2ccc(-c3ccccc3)c(C(F)(F)F)c2)c(=O)c2ccc(CCCO)cc21	0.015	118	> 25	< 10								
Cn1cc(C(=O)Nc2ccc(-c3ccccc3)c(C(F)(F)F)c2)c(=O)c2cccc(C(=O)O)c21	2	103	1.1									11

Source: ChEMBL document CHEMBL2034924, “Optimization of a Potent, Orally Active S1P1 Agonist Containing a Quinolinone Core” (ACS Med Chem Lett, 2012)
